This passage reports cytotoxicity results from ChEMBL document CHEMBL4513216, “Probing the Open Global Health Chemical Diversity Library for Multistage-Active Starting Points for Next-Generation Antimalarials” (ACS Infect Dis, 2020).

The series in a line: Toxicity liver stage against HepG2, at 10uM. The series is classed as cell-based. Set-up: test concentration 10 uM, cell line HepG2-A16-CD81EGFP. Conditions: human, HepG2-A16-CD81EGFP cells; read-out: INHIBITION
The procedure, abridged: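 Uninfected HepG2-A16-CD81EGFP cells, 3 × 10^3 per well, 1536-well, plated on prespotted compound at 10 μM final, parasite-free screening media added to match infected plates; puromycin 10 μM positive, DMSO 0.5% negative; run in parallel with 48 h PbLuc assay at 37 °C, 5% CO2; viability by CellTiter-Glo luminescence, normalized to controls.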
With `c1cnc(-c2cnc(N3CCSCC3)nc2C2CC2)cn1`, the cytotoxicity at 10 µM turned out to be 17.3%.
For the compound `CC(C)CN1C(=O)C[C@@H]2[C@@H]1CCN2Cc1cccc(C#N)c1`, the cytotoxicity at 10 µM is -66.4%.
In the case of `Cc1cc(CNC(=O)C2CCN(CC(N)=O)CC2)cc(C)n1` it was -3.06%.
In the case of `O=C(Nc1ccccc1)C1CN(Cc2cccs2)CC12CCOCC2` (configuration not stated), the cytotoxicity at 10 µM is 3.09%.
As for `O=C1CCCCCN1Cc1ncnn1Cc1c(F)cccc1Cl`, the cytotoxicity at 10 µM stood at 2.14%.
As for `Cc1nccn1[C@@H]1CC[C@@H](N(C)S(=O)(=O)c2ccc(F)cc2)[C@H]1O`, the cytotoxicity at 10 µM is -0.535%.
In the case of `CN(Cc1nc(-c2cccs2)no1)Cc1nc2c(s1)CCCC2` it was 3.01%; in that of `COc1ncccc1C(=O)Nc1ccccc1-c1ccc(=O)n(C)n1`, -0.843%.
Consider `O=C(Cc1nc(-c2ccncc2)n[nH]1)NCCCN1CCOCC1`, for which the cytotoxicity at 10 µM was -1.8%.
To `O=C(c1cccnc1O)N1CCCC2(C=Cc3ccccc3O2)CC1` (configuration not stated) belongs 9.02%.
Regarding `Cc1n[nH]c(C)c1CCN(C)c1ccc(-c2nc(C3CC3)no2)cn1`, the cytotoxicity at 10 µM was 2.08%.
For the compound `Cc1noc(C)c1-c1nc(C2CCCN(C(=O)CCN)C2)ccc1CO` (configuration not stated), the cytotoxicity at 10 µM is -2.53%.
On to `CC(C)COc1ccccc1C(N)CC(C)C` (configuration not stated), for which the cytotoxicity at 10 µM was -5.27%.
With `O=S(=O)(NCCCn1cncn1)c1ccc2c(c1)OCCCO2`, the cytotoxicity at 10 µM was 3.51%.
To `COCCC(Cc1cccc(Br)c1)C(=O)N(C)C` (configuration not stated) belongs 13%; to `CCOC(=O)CC(C)NC(=O)c1cn(Cc2ccccc2F)nn1` (configuration not stated), -4.75%; to `COc1ncnc(N(C)C)c1NC(=O)Cc1cc(F)ccc1F`, -2.67%.
To `Cc1cc(CCC(=O)N2CC[C@H](O)C2)ccc1Br` belongs 2.35%.
On to `CCn1nc(C)c2ncnc(NCCCN3CCOCC3)c21`, for which the cytotoxicity at 10 µM amounted to 2.06%.
On to `OCCn1nccc1C1CCN(CCOc2ccccc2F)CC1`, for which the cytotoxicity at 10 µM is -5.25%.
For the compound `Cc1ccc(CN2CC(C(=O)NC(C)C)C3(CCOCC3)C2)s1` (configuration not stated), the cytotoxicity at 10 µM is 1.12%.
As for `CCc1csc(C2CCCN(C(=O)c3ccnc(N(C)C)c3)C2)n1` (configuration not stated), the cytotoxicity at 10 µM was -6.81%.
In the case of `CC(=O)Nc1ncc(S(=O)(=O)N2CCOCC2)s1` it was 4.81%; in that of `Cn1cc(C(=O)NCc2ccc(N3CCNC(=O)C3)c(F)c2)cn1`, -2.97%; in that of `CCCC1CN(CC(C)C)C(=O)c2cccnc2O1` (configuration not stated), 3.04%.
For the compound `CCc1ccccc1CN1CC[C@@H](NC(=O)c2cccnc2)[C@H](O)C1`, the cytotoxicity at 10 µM is -9.67%.
Take `COc1ccc(Br)cc1CCC(=O)N1CCSCC1`: the cytotoxicity at 10 µM came out at 5.48%.
As to `CNC(=O)C1CCN(C(=O)c2cccn2Cc2cccs2)CC1`, the cytotoxicity at 10 µM is -3.74%.
In the case of `O=C1CCCN1CCc1nc(-c2ccsc2)no1` it was -1.22%; in that of `COc1cnc(C2(O)CCN(C(=O)c3ccncc3)CC2)c(OC)n1`, -4.38%.
For the compound `CC(C)n1cnc2c(N3CCCC3)nc(C3CCNCC3)cc21`, the cytotoxicity at 10 µM was -3.03%.
In the case of `Fc1cc(Cl)cnc1N1CCCC(c2nccn2Cc2ccncc2)C1` (configuration not stated), the cytotoxicity at 10 µM was -2%.
To `Cc1ccc(C(=O)N2CCC(n3cc(CO)nn3)CC2)cn1` belongs -1.72%; to `CCc1nc(CN2CCCC(Cn3nc(C)nc3C)C2)no1` (configuration not stated), -2.68%.
In the case of `CN1CCCN(Cc2nc(Cc3ccccc3)n[nH]2)CC1`, the cytotoxicity at 10 µM was -7.47%.
As to `O=C(CCc1cccnc1)N1CCC(c2cnccn2)CC1`, the cytotoxicity at 10 µM was -10.4%.
In the case of `OC[C@H]1CCCN1c1nccc(-c2cncnc2C2CCCCC2)n1` it was 0.0815%; in that of `COCC1Cn2nnc(-c3cnn(C)c3)c2CN1Cc1ccsc1` (configuration not stated), 2.11%; in that of `COCC(=O)N1Cc2nccn2CC(CN(C)Cc2cccnc2)C1` (configuration not stated), -76.2%.
For the compound `O=S(=O)(Cc1ccccc1F)NC(CO)c1ccco1` (configuration not stated), the cytotoxicity at 10 µM stood at 6.6%.
For `Cc1nnsc1C(=O)NCc1cccnc1N1CCc2ccccc2C1`, the cytotoxicity at 10 µM came to 10.8%.
In the case of `Cc1noc(C)c1CNC(=O)N1CCN(Cc2cscn2)CC1`, the cytotoxicity at 10 µM is -6.31%.
On to `O=C(C1CC1)N1Cc2[nH]nc(COCc3cccnc3)c2C1`, for which the cytotoxicity at 10 µM was determined as 0.997%.
For `CS(=O)(=O)N1C[C@H]2CCCN(Cc3cccs3)[C@H]2C1`, the cytotoxicity at 10 µM was found to be 7.69%.
Turning to `CCOCC1CN(Cc2ccsc2)Cc2cnn(C)c21` (configuration not stated), the cytotoxicity at 10 µM was determined as 7.72%.
For the compound `O=C(c1ccnnc1)N1CCCn2nnc(COCC3CC3)c2C1`, the cytotoxicity at 10 µM was determined as 7.95%.
With `N#Cc1cccnc1OC1CCN(C(=O)NCc2ccccc2)CC1`, the cytotoxicity at 10 µM came to 1.38%.
To `O=C(NCc1ccc(Cl)s1)c1cc(CN2CCCC(O)C2)on1` (configuration not stated) belongs -52.3%.
To `Oc1cc(-c2ccsc2)nc(C2CCN(Cc3ccncc3)CC2)n1` belongs -7.7%.
With `COc1ccc(C2c3c(n[nH]c3C)N=C3COC(=O)C32)cc1OC` (configuration not stated), the cytotoxicity at 10 µM came to 7.98%.
To `CN(CCN1CCOC1=O)CC(=O)Nc1ccc(Cl)c(C(F)(F)F)c1` belongs -46.5%; to `CN(C)S(=O)(=O)CCCOc1cccc(-n2ccnc2)c1`, 14%.
Regarding `Cc1cc(=O)[nH]c(-n2nc(C)c(CCC(=O)NCc3ccco3)c2C)n1`, the cytotoxicity at 10 µM is -5.33%.
In the case of `Cc1oncc1C(=O)N1CC2CC1(C(=O)NCc1ccco1)C2` it was 4.76%; in that of `COc1ccc(C(C(=O)O)N2CCN(C3CCCC3)CC2)cc1C` (configuration not stated), -8.77%.
As for `COCc1ncc(-c2nccn2CCN(C)C)cn1`, the cytotoxicity at 10 µM was 0.126%.
For `COc1ccc2cccc(CC(=O)NCCCc3n[nH]c(C)n3)c2c1`, the cytotoxicity at 10 µM was -2.11%.
To `Cc1cnc(C(=O)N2Cc3ccccc3OC3(CCOCC3)C2)cn1` belongs -1.54%.
To `Cc1ccc(C(=O)N2CCCC(Nc3ccc(F)cc3)C2)cc1` (configuration not stated) belongs -3.53%.
Consider `O=C(O)CSc1nnc(-c2ccn[nH]2)n1-c1ccccc1C(F)(F)F`, for which the cytotoxicity at 10 µM was -3.85%.
In the case of `CC(=O)NCCNC(=O)CNC1CCCN(c2ccc(C)nn2)C1` (configuration not stated), the cytotoxicity at 10 µM is 3.47%.
To `O=C(O)c1cc(NS(=O)(=O)c2ccccc2F)ccc1N1CCSCC1` belongs -5.27%; to `CCCN1C[C@@H]2CC[C@H]1CN(C(=O)c1ccc(N(C)CCO)cc1)C2`, -6.47%.
Consider `Cc1nc(-c2ccc(Cl)cc2)n(CC(=O)NC(C)C)c(=O)c1CCO`, for which the cytotoxicity at 10 µM is -8.88%.
As for `CC(C)(CO)Nc1c(NCc2ccccc2)c(=O)c1=O`, the cytotoxicity at 10 µM is -2.96%.
For `COc1cccc(-c2n[nH]cc2CNCC2CCS(=O)(=O)C2)c1` (configuration not stated), the cytotoxicity at 10 µM was -3.54%.
In the case of `Cc1nccn1-c1ncccc1CNC(=O)c1ccc(O)nc1` it was -7.55%; in that of `Cc1cc2ccccc2n1CC(=O)NC(C)C(=O)N1CCOCC1` (configuration not stated), 3.57%.
`CCCc1nc(C)c(CN2CC3(CCOC3)CCC2=O)s1` (configuration not stated): the cytotoxicity at 10 µM is -10.5%.
As for `COCC(=O)NC(c1ccc(Cl)cc1)c1noc(C)n1` (configuration not stated), the cytotoxicity at 10 µM amounted to 6.66%.
On to `CNc1nc(C(=O)N2CCCCC2c2ccc(CN(C)C)cc2)cs1` (configuration not stated), for which the cytotoxicity at 10 µM is -2.86%.
To `COCCCN(C)S(=O)(=O)c1ccc(Cl)cc1C#N` belongs -38%.
